Measured values from different studies.
Protocols differ between the studies behind these lines.
Target: Mitogen-activated protein kinase kinase kinase 5 (MAP3K5, Homo sapiens, UniProt Q99683)
Residues used in one study (Q99683 1-1374): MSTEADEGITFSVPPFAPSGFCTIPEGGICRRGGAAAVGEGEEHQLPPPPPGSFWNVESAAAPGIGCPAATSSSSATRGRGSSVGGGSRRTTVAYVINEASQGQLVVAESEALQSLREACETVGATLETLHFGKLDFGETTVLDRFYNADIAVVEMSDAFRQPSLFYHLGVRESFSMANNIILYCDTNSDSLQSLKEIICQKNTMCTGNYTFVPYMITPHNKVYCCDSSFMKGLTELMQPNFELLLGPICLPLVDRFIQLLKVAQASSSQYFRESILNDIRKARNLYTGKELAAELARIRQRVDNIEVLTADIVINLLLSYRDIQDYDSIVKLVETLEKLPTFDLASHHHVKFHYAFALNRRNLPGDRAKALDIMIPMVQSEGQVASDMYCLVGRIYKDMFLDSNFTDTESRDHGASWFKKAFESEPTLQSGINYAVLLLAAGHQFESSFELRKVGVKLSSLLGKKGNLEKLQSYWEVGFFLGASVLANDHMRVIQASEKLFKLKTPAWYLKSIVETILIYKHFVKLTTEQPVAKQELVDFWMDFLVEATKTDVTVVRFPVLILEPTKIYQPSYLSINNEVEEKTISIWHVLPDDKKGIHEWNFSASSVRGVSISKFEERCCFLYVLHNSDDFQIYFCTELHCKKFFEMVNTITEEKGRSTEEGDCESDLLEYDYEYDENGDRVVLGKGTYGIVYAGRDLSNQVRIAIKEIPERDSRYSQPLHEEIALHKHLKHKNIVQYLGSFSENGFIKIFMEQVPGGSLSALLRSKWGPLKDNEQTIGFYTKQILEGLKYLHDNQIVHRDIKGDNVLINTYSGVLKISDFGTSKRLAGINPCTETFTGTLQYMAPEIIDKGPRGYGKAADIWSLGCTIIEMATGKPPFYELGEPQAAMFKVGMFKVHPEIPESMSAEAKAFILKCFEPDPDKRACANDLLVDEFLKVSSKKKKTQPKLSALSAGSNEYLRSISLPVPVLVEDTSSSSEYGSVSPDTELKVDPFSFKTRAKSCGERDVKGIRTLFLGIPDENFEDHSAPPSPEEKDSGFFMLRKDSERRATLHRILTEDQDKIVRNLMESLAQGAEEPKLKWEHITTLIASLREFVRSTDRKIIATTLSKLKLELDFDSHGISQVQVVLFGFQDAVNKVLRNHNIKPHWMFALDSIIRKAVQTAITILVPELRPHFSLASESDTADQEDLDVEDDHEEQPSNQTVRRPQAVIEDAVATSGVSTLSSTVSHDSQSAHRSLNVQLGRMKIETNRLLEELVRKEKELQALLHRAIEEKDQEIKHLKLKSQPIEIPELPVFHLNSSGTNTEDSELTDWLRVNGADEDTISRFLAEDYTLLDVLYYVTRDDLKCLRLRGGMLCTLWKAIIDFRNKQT

COc1ncc2cc3ccccc3nc2c1C#N — remaining binding (cell-free assay; competition with immobilised ligand; 5 µM): 96%
Cc1nc(N2CC[C@@H](O)C2)ncc1-c1cc(C(F)(F)F)cc2[nH]ncc12 — remaining binding (binding; competition with immobilised ligand; 1 µM): 100%
F[C@@H]1CCN(c2nccc(-c3cnn4ncccc34)n2)C1 — remaining binding (binding; 1 µM): 83%
O=C(Nc1ccc(Oc2ccc(F)cc2)cc1)N1CCc2ncccc2[C@H]1c1ccc(F)cc1 — remaining binding (cell-free assay; competition with immobilised ligand; 1 µM): 87%
CN(c1nccc(-c2cnn3ncccc23)n1)C1CC1 — remaining binding (binding; 1 µM): 100%
CNC(=O)[C@@H]1CC[C@@H](n2c(-c3ccc4cnccc4c3)nc3ccc(C(=O)NCc4cccc(C(N)=O)c4)cc32)C1 — remaining binding (binding; competition with immobilised ligand; 1 µM): 92%
O=C(c1ccc(Nc2ncc(Cl)c(-c3ccc(Cl)s3)n2)cc1)N1CCC(N2CCCC2)CC1 — remaining binding (binding; competition with immobilised ligand; 1 µM): 100%
COc1cc(-c2cn(C3CCc4ccccc4N(CC(F)(F)F)C3=O)nn2)ccc1-n1ccc(C)n1 (stereo not drawn) — remaining binding (cell-free assay; competition with immobilised ligand; 1 µM): 100%
C=CC(=O)N1CCC(C(=O)NCC(=O)N2CCN(c3nc(-c4cnc(N)nc4C(F)F)nc(N4CCOCC4)n3)CC2)CC1 — remaining binding (binding; competition with immobilised ligand; 1 µM): 100%
CC1CCCN1c1nccc(-c2cnn3ncccc23)n1 (stereo not drawn) — remaining binding (binding; 1 µM): 79%
O=C(O)[C@@H]1[C@@H](Cn2nnc3ccccc3c2=O)CC[C@H]1C(=O)c1ccc(OCCC2CCOCC2)cc1 — remaining binding (cell-free assay; competition with immobilised ligand; 1 µM): 94%
CN(C)c1ncc(F)c(-c2cnn3ncccc23)n1 — remaining binding (binding; 1 µM): 100%
FC(F)(F)Oc1cccc(-c2cnc3ccc(-c4ccncc4)nn23)c1 — remaining binding (cell-free assay; competition with immobilised ligand; 5 µM): 100%
Cc1cc(C)c(-n2ccn3nc(-c4cccnc4)cc23)cc1NC(=O)c1cc(C#N)cc(S(F)(F)(F)(F)F)c1 — remaining binding (cell-free assay; competition with immobilised ligand; 0.1 µM): 100%
Cc1cnn2ncc(-c3ccnc(N(C)C)n3)c2c1 — remaining binding (binding; 1 µM): 100%
C[C@@H](c1ccc(-n2cnc3c(N)ncnc32)cc1)N1CCc2nn(C)c(Cc3ccccc3)c2C1=O — remaining binding (binding; competition with immobilised ligand; 0.1 µM): 95%
O=C(c1ccc(Nc2nccc(-c3cc4ccccc4s3)n2)cc1)N1CCC(N2CCCC2)CC1 — remaining binding (binding; competition with immobilised ligand; 1 µM): 100%
O=C(Nc1c[nH]nc1C(=O)NC1CCNCC1)c1cc(F)cc(F)c1 — remaining binding (binding; competition with immobilised ligand; 1 µM): 100%
N[C@@H]1CCN(c2nccc(-c3cnn4ncccc34)n2)C1 — remaining binding (binding; 1 µM): 100%
O=C(NCCCN1CCOCC1)c1ccc(Nc2ncc(Cl)c(-c3ccc(Cl)s3)n2)cc1 — remaining binding (binding; competition with immobilised ligand; 1 µM): 100%
CCCOc1ccc([C@@H]2[C@@H](C(=O)O)[C@H](c3ccc4c(c3)OCO4)CN2CC(=O)Nc2c(CC)cccc2CC)cc1 — remaining binding (cell-free assay; competition with immobilised ligand; 1 µM): 97%
